According to ChEMBL document CHEMBL1122774, “Tri- and tetrapeptide analogues of kinins as potential renal vasodilators” (J Med Chem, 1984):
Several values for one entry are separate records, joined by “and”; a condition that tells them apart may be missing. Equal values may be shown once. Square brackets hold non-standard residues; d marks the D form. Peptide text beside a SMILES is read from it. * marks the point of attachment. ξ: configuration not given here. Butanoyl(4-(4-HOPh)) = O=C(CCCc1ccc(O)cc1)*; ξαMeF = CC(N)(Cc1ccccc1)C(=O)O; Bz = O=C(c1ccccc1)*

Columns and labels:
[1] = Average max percent decrease in RVR (renal vascular resistance) was determined.
Outline: (§1)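 Secondary protocol in anesthetized dogs. Drug given as iv infusion at progressively increasing rates, each dose level for 5 min. The maximum effect is taken as the largest percent decrease in renal vascular resistance (RVR) reached with the compound. RVR is calculated as mean arterial blood pressure / mean renal blood flow.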

[2] = test system: Canis familiaris; test: Compound was evaluated for renal vasodilator activity and represented as ED15 (intravenous administration); assay type: functional; details: Canis lupus familiaris
Outline: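 Secondary protocol in anesthetized dogs with iv infusion at progressively increasing rates, each level infused 5 min. Potency is the cumulative dose (µg/kg) that lowered renal vascular resistance (MABP / mean RBF) by 15%. Minimum change needed for significance (p = 0.95) is 16% for RVR.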

[3] = test system: Canis familiaris; test: Renal vasodilator activity in anesthetized dogs and percent change in mean arterial blood pressure (MABP) was determined at 3 ug/Kg/min; assay type: functional, Canis lupus familiaris
Outline: (§2)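 Primary screen in anesthetized dogs (7-17 kg). Drug infused separately at 3, 30 and 300 µg/(kg min), each infusion lasting 5 min, at about 15-min intervals. Read-outs are renal blood flow, mean arterial blood pressure, heart rate, and RVR (MABP / mean RBF), as percent change. Significance thresholds are defined per number of dogs; n = 1-3 dogs.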

[4] = test system: Canis familiaris; test: In vivo percent change in canine heart rate at 3 ug/Kg/min.; assay type: functional, Canis lupus familiaris; outline: as §2
[5] = test system: Canis familiaris; test: In vivo percent change in canine heart rate at 30 ug/Kg/min.; assay type: functional, Canis lupus familiaris; outline: as §2
[6] = test system: Canis familiaris; test: In vivo percent change in canine heart rate at 300 ug/Kg/min.; assay type: functional, Canis lupus familiaris; outline: as §2
[7] = test system: Canis familiaris; test: In vivo percent change in canine mean arterial blood pressure (MABP) at 30 ug/Kg/min.; assay type: functional, Canis lupus familiaris; outline: as §2
[8] = test system: Canis familiaris; test: In vivo percent change in canine mean arterial blood pressure (MABP) at 300 ug/Kg/min.; assay type: functional, Canis lupus familiaris; outline: as §2
[9] = test system: Canis familiaris; test: In vivo percent change in canine renal blood flow (RBF) at 3 ug/Kg/min.; assay type: functional, Canis lupus familiaris, Kidney; outline: as §2
[10] = test system: Canis familiaris; test: In vivo percent change in canine renal blood flow (RBF) at 30 ug/Kg/min.; assay type: functional, Canis lupus familiaris, Kidney; outline: as §2
[11] = test system: Canis familiaris; test: In vivo percent change in canine renal blood flow (RBF) at 300 ug/Kg/min.; assay type: functional, Canis lupus familiaris, Kidney; outline: as §2
[12] = test system: Canis familiaris; test: In vivo percent change in canine renal vascular resistance (RVR) at 3 ug/Kg/min.; assay type: functional, Canis lupus familiaris; outline: as §2
[13] = test system: Canis familiaris; test: In vivo percent change in canine renal vascular resistance (RVR) at 30 ug/Kg/min.; assay type: functional, Canis lupus familiaris; outline: as §2
[14] = test system: Canis familiaris; test: In vivo percent change in canine renal vascular resistance (RVR) at 300 ug/Kg/min.; assay type: functional, Canis lupus familiaris; outline: as §2
[15] = Ratio of ED20 of MABP (mean arterial blood pressure) to the ED15 of RVR ( renal vascular resistance).; assay type: functional
Outline: (§3)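 Anesthetized dogs in the secondary cumulative-infusion protocol, each dose level 5 min. Selectivity ratio is the dose giving a 20% change in mean arterial blood pressure divided by the cumulative dose lowering renal vascular resistance 15% (RVR ED15).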

[16] = Ratio of ED30 of iliac vascular resistant (IVR) to the ED15 of RVR (renal vascular resistance); assay type: functional
Outline: (§4)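 Anesthetized dogs in the secondary cumulative-infusion protocol, each dose level 5 min. Selectivity ratio is the dose giving a 30% change in iliac vascular resistance divided by the RVR ED15, the cumulative dose decreasing renal vascular resistance by 15%.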

[17] = Ratio of ED30 of iliac vascular resistant (IVR) to the ED15 of RVR(renal vascular resistance); assay type: functional; outline: as §4
[18] = test system: Canis familiaris; test: In vivo percent change in renal blood flow at 30 ug/Kg/min.; assay type: functional, Canis lupus familiaris, Kidney; outline: as §2
[19] = test system: Canis familiaris; test: Renal vasodilator activity in anesthetized dogs and percent change in renal vascular resistance (RVR) was determined at 30 ug/Kg/min; assay type: functional, Canis lupus familiaris; outline: as §2
[20] = test system: Canis familiaris; test: Renal vasodilator activity in anesthetized dogs and percent change in heart rate (HR) was determined at 3 ug/kg min; assay type: functional, Canis lupus familiaris; outline: as §2
[21] = test system: Canis familiaris; test: Renal vasodilator activity in anesthetized dogs and percent change in heart rate (HR) was determined at 30 ug/kg min; assay type: functional, Canis lupus familiaris; outline: as §2
[22] = test system: Canis familiaris; test: Renal vasodilator activity in anesthetized dogs and percent change in heart rate (HR) was determined at 300 ug/kg min; assay type: functional, Canis lupus familiaris; outline: as §2
[23] = test system: Canis familiaris; test: Renal vasodilator activity in anesthetized dogs and percent change in mean arterial blood pressure (MABP) was determined at 3 ug/kg min; assay type: functional, Canis lupus familiaris; outline: as §2
[24] = test system: Canis familiaris; test: Renal vasodilator activity in anesthetized dogs and percent change in mean arterial blood pressure (MABP) was determined at 30 ug/kg min; assay type: functional, Canis lupus familiaris; outline: as §2
[25] = test system: Canis familiaris; test: Renal vasodilator activity in anesthetized dogs and percent change in mean arterial blood pressure (MABP) was determined at 300 ug/kg min; assay type: functional, Canis lupus familiaris; outline: as §2
[26] = test system: Canis familiaris; test: Renal vasodilator activity in anesthetized dogs and percent change in renal blood flow (RBF) was determined at 3 ug/kg min; assay type: functional, Canis lupus familiaris, Kidney; outline: as §2
[27] = test system: Canis familiaris; test: Renal vasodilator activity in anesthetized dogs and percent change in renal blood flow (RBF) was determined at 30 ug/kg min; assay type: functional, Canis lupus familiaris, Kidney; outline: as §2
[28] = test system: Canis familiaris; test: Renal vasodilator activity in anesthetized dogs and percent change in renal blood flow (RBF) was determined at 300 ug/kg min; assay type: functional, Canis lupus familiaris, Kidney; outline: as §2
[29] = test system: Canis familiaris; test: Renal vasodilator activity in anesthetized dogs and percent change in renal vascular resistance (RVR) was determined at 3 ug/kg min; assay type: functional, Canis lupus familiaris; outline: as §2
[30] = test system: Canis familiaris; test: Renal vasodilator activity in anesthetized dogs and percent change in renal vascular resistance (RVR) was determined at 300 ug/kg min; assay type: functional, Canis lupus familiaris; outline: as §2
[31] = test system: Canis familiaris; test: Renal vasodilator activity in anesthetized dogs and percent change in renal vascular resistance (RVR) was determined at 30 ug/kg min; assay type: functional, Canis lupus familiaris; outline: as §2
[32] = Average max percent decrease in RVR (renal vascular resistance) was determined; outline: as §1
[33] = test system: Canis familiaris; test: In vivo percent change in canine mean arterial blood pressure (MABP) at 3 ug/Kg/min.; assay type: functional, Canis lupus familiaris; outline: as §2
[34] = test system: Canis familiaris; test: Renal vasodilator activity in anesthetized dogs was determined as percent change in heart rate (HR) at 30 ug/Kg/min; assay type: functional, Canis lupus familiaris; outline: as §2
[35] = Ratio of ED20 of MABP (mean arterial blood pressure) to the ED15 of RVR (renal vascular resistance); assay type: functional; outline: as §3
[36] = test system: Canis familiaris; test: Renal vasodilator activity in anesthetized dogs and percent change in heart rate (HR) was determined at 300 ug/Kg/min; assay type: functional, Canis lupus familiaris; outline: as §2
[37] = test system: Canis familiaris; test: Renal vasodilator activity in anesthetized dogs and percent change in renal vascular resistance (RVR) was determined at 300 ug/Kg/min; assay type: functional, Canis lupus familiaris; outline: as §2

Molecule | ED15 [2] | Change [4] | Change [5] | Change [6] | Change [7] | Change [8] | Change [9] | Change [11] | Change [12] | Change [13] | Change [14] | Ratio [15] | Ratio [16] | Change [18] | Change [19] | Change [33] | other results
CC(Cc1ccccc1)(NC(=O)[C@@H]1CCCN1C(=O)CC12CC3CC(CC(C3)C1)C2)C(=O)N[C@@H](CCCN=C(N)N)C(=O)O (stereo partly drawn) | 0.072 mg/kg | 3.5% | 0.5% | 2% | 1% | 3% | 13% | -14% | -11.5% | -0.5% | 21.5% | >84 | 0 |  |  |  | Decrease [1]: 19%; Change [3]: -0.5%; Change [10]: 0.5%
H-RPPGFSPFR-OH [BRADYKININ] | 0.0028 mg/kg |  |  |  |  |  |  |  |  |  |  | 7 and 8 |  |  |  |  | Ratio [17]: 25
CC(Cc1ccccc1)(NC(=O)[C@@H]1CCCN1C(=O)CCCc1ccccc1)C(=O)NCCCN.Cl (stereo partly drawn) |  | -1.5% | 0.3% | 0.5% | -0.5% | -3.5% | 4% | 10% | -3.5% |  | -11.5% |  |  | 5.5% | -6% |  | Change [3]: 0%
CC(Cc1ccc(O)cc1)(NC(=O)[C@@H]1CCCN1C(=O)CCCc1ccc(O)cc1)C(=O)N[C@@H](CCCN=C(N)N)C(=O)O (stereo partly drawn) | 0.0455 mg/kg |  |  |  |  |  |  |  |  |  |  | >1665 | < 9 |  |  |  | Decrease [1]: 16%; Change [20]: 3.5%; Change [21]: -7.5%; Change [22]: 2.4%; Change [23]: -2.5%; Change [24]: -3%; Change [25]: 1%; Change [26]: 20%; Change [27]: 28%; Change [28]: 28%; Change [29]: -19%; Change [30]: -17%; Change [31]: -20%
CC(Cc1ccccc1)(NC(=O)[C@@H]1CCCN1C(=O)CCCc1ccc(O)cc1)C(=O)NCC(=O)N1CCC[C@H]1C(=O)O (stereo partly drawn) ({Butanoyl(4-(4-HOPh))}-P[ξαMeF]GP-OH) | 0.0049 mg/kg | 6% |  | 6% | -9% | -6% | 17% | 14% | -18% |  | -17% |  | > 1230 | 16% | -21% | -5% | Decrease [32]: 20%; Change [34]: 10%; Ratio [35]: >1226
COc1ccc(CC(C)(NC(=O)[C@@H]2CCCN2C(=O)CCCc2ccc(O)cc2)C(=O)N[C@@H](CCCN=C(N)N)C(=O)O)cc1OC (stereo partly drawn) | 0.506 mg/kg | 1.7% | 6.3% |  | -7.7% | -32% | 4.3% | 29.5% | -6.7% |  | -44.5% | >12 | > 12 | 18% | -21.3% | -2.7% | Decrease [1]: 31%; Change [36]: 16%
CC(Cc1ccccc1)(NC(=O)[C@@H]1CCCN1)C(=O)NCCCN.Cl.Cl (stereo partly drawn) |  | -1% | -1% |  | -1% | -1% | 5% | 2% | -4% | -1% | -3% |  |  | 1% |  | 1% | Change [36]: 0%
CC(Cc1ccccc1)(NC(=O)[C@@H]1CCCN1C(=O)c1ccccc1)C(=O)N[C@@H](CCCN=C(N)N)C(=O)O (stereo partly drawn) (Bz-Pro-[ξαMeF]-Arg-OH) |  | -6% | 3% |  | 1% | -4% | 4% | -3% | -5% | -2% | 0% |  |  | 3% |  | -1% | Change [36]: 6%
CC(Cc1ccccc1)(NC(=O)[C@@H]1CCCN1C(=O)CCCc1ccccc1)C(=O)N1CCC[C@H]1C(=O)O (stereo partly drawn) |  | 0% | 0% | -2% | 0% | 1% | 3% | 4% | -8% |  |  |  |  | 2% | -2% | 0.5% | Change [37]: -3%
H-FSPFR-OH | 0.0052 mg/kg |  |  |  |  |  |  |  |  |  |  | >1158 | > 1160 |  |  |  | Change [20]: 0.8%; Change [21]: 0%; Change [22]: 4.8%; Change [23]: -1.2%; Change [24]: 0.5%; Change [25]: -5.7%; Change [26]: 3%; Change [27]: 6.5%; Change [28]: 26.2%; Change [29]: -3.8%; Change [30]: -24.8%; Change [31]: -5.1%
COc1ccc(CC(C)(NC(=O)[C@@H]2CCCN2C(=O)CCCc2ccccc2)C(=O)N[C@@H](CCCN=C(N)N)C(=O)O)cc1OC (stereo partly drawn) |  | 4.5% | 1% | 2.5% | -1% | -2% | 7.5% | 5% | -8.5% | -8.5% | -7% |  |  | 8.5% |  |  | Change [3]: -2%
CC(CN[C@@H](CCCN=C(N)N)C(=O)O)(Cc1ccccc1)NC(=O)[C@@H]1CCCN1C(=O)CCCc1ccccc1 (stereo partly drawn) |  | 0% | -7% | -23% | 0% | 8% | 11% | 4% | -12% |  | -4% |  |  | 10% | -9% |  | Change [3]: -2%
Cl.Cl.NCCCNC(=O)[C@H](Cc1ccccc1)NC(=O)[C@@H]1CCCN1 |  | -1.5% | -1% | -1% | 0% | -3.5% | 3.5% | 6.5% | -3% | -5% | -9% |  |  |  |  | -0.5% | Change [10]: 5%
CC(Cc1ccccc1)(NC(=O)[C@@H]1CCCN1C(=O)CCCc1ccc(O)cc1)C(=O)NCCCN.Cl (stereo partly drawn) |  | 0.7% | 1.3% | 8% | 3% | -1.4% | 3.3% | 11.7% | 4% |  |  |  |  | 4.3% | -4.7% | -0.7% | Change [37]: -11.3%
